Experimental data from ChEMBL document CHEMBL1154907, “Synthesis and preclinical evaluations of 2-(2-fluorophenyl)-6,7-methylenedioxyquinolin-4-one monosodium phosphate (CHM-1-P-Na) as a potent antitumor agent” (J Med Chem, 2010).
Active and inactive are the calls of the source. The rule behind the calls is not given here.

Tests used:
OVCAR-3 = test: Growth inhibition of human OVCAR-3 cells by SRB assay; format: functional
Procedure, shortened: (§1)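 Human cancer cell panel; five concentrations from 10^-4 to 10^-8 M; growth measured by sulforhodamine B colorimetric method; GI50, TGI and LC50 derived from computer-analysed dose-response curves.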

NCI-H226 = test: Growth inhibition of human NCI-H226 cells by SRB assay; format: functional; procedure, shortened: as §1
[1] = molecular target: Mitogen-activated protein kinase 10 (Homo sapiens) (UniProt P53779); test: Inhibition of human JNK3 at 10 uM by enzyme assay
Mitogen-activated protein kinase 10 (Homo sapiens), sequence (P53779 whole entry): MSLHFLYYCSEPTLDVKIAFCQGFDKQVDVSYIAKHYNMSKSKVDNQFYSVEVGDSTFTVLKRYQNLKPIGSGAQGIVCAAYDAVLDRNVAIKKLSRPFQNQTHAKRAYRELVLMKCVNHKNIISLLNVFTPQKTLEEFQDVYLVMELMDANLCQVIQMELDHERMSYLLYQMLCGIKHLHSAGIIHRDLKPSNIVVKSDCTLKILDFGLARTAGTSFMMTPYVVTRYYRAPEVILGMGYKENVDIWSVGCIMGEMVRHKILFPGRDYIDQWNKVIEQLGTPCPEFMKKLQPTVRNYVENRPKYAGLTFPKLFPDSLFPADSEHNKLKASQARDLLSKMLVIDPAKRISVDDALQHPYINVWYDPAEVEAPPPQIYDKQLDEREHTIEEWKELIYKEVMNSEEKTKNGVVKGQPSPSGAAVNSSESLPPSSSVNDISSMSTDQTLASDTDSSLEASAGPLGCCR
Procedure, shortened: (§2)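 Commercial spectrum screen of enzyme assays under standard protocols; percent inhibition tested at 10 μM; IC50 determined for targets showing significant inhibition at that concentration; SEM given where multiple independent determinations.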

[2] = Growth inhibition of human HBC4 cells by SRB assay; format: functional; procedure, shortened: as §1
[3] = Growth inhibition of human MKN1 cells by SRB assay; format: functional, MKN-1; procedure, shortened: as §1
SK-OV-3 [4] = test: Cell cycle arrest in human SKOV3 cells assessed as decrease in accumulation at G0/G1 phase at 10 uM after 36 hrs by propidium iodide-based flow cytometry; format: functional
Procedure, shortened: (§3)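 SKOV-3 cells (DMEM/F-12, 10% fetal calf serum) treated with 10 μM for 6, 12, 24, 36 or 48 h; trypsinized, PBS-washed, fixed in 70% ice-cold ethanol overnight at -20 °C, RNase A treated, propidium iodide stained; DNA content by flow cytometry, phase percentages and hypodiploid fraction scored.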

PC-3 = test: Growth inhibition of human PC3 cells by SRB assay; format: functional; procedure, shortened: as §1
[5] = Growth inhibition of human BSY1 cells by SRB assay; format: functional, BSY-1; procedure, shortened: as §1
ACHN = test: Growth inhibition of human ACHN cells by SRB assay; format: functional; procedure, shortened: as §1
NCI-H460 = test: Growth inhibition of human NCI-H460 cells by SRB assay; format: functional; procedure, shortened: as §1
MDA-MB-231 = test: Growth inhibition of human MDA-MB-231 cells by SRB assay; format: functional; procedure, shortened: as §1
MCF7 = test: Growth inhibition of human MCF7 cells by SRB assay; format: functional; procedure, shortened: as §1
[6] = Cmax in CD1 mouse at 10 mg/kg, ip; format: ADME, organism-based; parameters: dose 10 mg/kg, route intraperitoneal; conditions: in vivo
Procedure, shortened: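 Male CD-1 (Crl.) mice (22-24 g), single 10 mg/kg dose. Prodrug in 9% NaHCO3/water (1 mg/mL) given iv by tail vein or po by gavage after 4 h fast; parent given ip in cremophor/DMSO/saline 20/5/75 (2 mg/mL). Plasma sampled to 27 h, three mice per time point, acetonitrile precipitation, LC-MS/MS (ESI positive); parameters from mean plasma concentrations.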

MKN-74 = test: Growth inhibition of human MKN74 cells by SRB assay; format: functional; procedure, shortened: as §1
MAO-A = MAO-A (Homo sapiens, UniProt P21397); test: Inhibition of human MAO-A at 10 uM by enzyme assay; procedure, shortened: as §2
MAO-A, sequence (P21397 whole entry): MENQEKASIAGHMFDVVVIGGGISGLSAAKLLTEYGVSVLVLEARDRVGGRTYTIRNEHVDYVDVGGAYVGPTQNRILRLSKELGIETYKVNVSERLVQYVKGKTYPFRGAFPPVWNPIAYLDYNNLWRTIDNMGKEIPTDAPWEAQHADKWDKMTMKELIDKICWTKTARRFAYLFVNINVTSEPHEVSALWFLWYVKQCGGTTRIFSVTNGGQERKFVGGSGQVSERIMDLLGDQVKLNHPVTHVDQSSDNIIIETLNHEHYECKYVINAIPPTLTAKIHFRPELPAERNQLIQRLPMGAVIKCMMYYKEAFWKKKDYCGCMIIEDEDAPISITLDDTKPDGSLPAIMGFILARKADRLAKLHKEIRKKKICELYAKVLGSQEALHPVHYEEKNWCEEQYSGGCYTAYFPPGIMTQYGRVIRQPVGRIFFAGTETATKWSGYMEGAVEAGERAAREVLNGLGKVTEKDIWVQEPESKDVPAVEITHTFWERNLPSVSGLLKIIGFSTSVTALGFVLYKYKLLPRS

SK-OV-3 [7] = test: Cell cycle arrest in human SKOV3 cells assessed as accumulation of cells with G2/M DNA at 10 uM after 36 hrs by propidium iodide-based flow cytometry; format: functional; procedure, shortened: as §3
SK-OV-3 [8] = test: Induction of mitotic arrest in human SKOV3 cells assessed as increase in cyclin B1 expression at 10 uM after 24 hrs by Western blot; format: functional, cell-based
Procedure, shortened: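 SKOV-3 cells in DMEM/F-12 with 10% fetal calf serum, treated with 10 μM or vehicle (DMSO). Lysates, 50 μg protein, resolved by SDS-PAGE, transferred to PVDF, probed for cyclin B1 or securin with β-actin loading control; ECL detection, bands quantified by phosphorimaging; at least three separate experiments.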

SNB-78 = test: Growth inhibition of human SNB78 cells by SRB assay; format: functional
Procedure, shortened: (§4)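 Cancer cell panel; growth measured by sulforhodamine B colorimetric method across five concentrations from 10^-4 to 10^-8 M; GI50, TGI and LC50 derived from computer-analysed dose-response curves.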

[9] = Growth inhibition of human RXF631L cells by SRB assay; format: functional, RXF 631; procedure, shortened: as §4
HCC 2998 = test: Growth inhibition of human HCC2998 cells by SRB assay; format: functional; procedure, shortened: as §1
Pepsin A (Sus scrofa) = Pepsin A (Sus scrofa) (UniProt P00791); test: Inhibition of pig pepsin at 10 uM by enzyme assay; procedure, shortened: as §2
Pepsin A (Sus scrofa), sequence (P00791 60-385 limits assumed): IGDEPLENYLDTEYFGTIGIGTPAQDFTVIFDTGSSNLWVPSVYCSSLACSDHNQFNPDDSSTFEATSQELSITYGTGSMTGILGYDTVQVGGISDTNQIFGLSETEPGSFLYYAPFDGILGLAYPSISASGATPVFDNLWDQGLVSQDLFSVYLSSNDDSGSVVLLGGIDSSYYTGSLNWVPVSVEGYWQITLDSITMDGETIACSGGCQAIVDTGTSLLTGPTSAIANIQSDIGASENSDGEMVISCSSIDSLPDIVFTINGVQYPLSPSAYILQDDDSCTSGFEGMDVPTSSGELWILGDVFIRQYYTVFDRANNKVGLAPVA

MKN-45 = test: Growth inhibition of human MKN45 cells by SRB assay; format: functional; procedure, shortened: as §1
[10] = Tmax in CD1 mouse at 10 mg/kg, ip; format: ADME, organism-based; parameters: dose 10 mg/kg, route intraperitoneal; conditions: in vivo
Procedure, shortened: (§5)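 Male CD-1 (Crl.) mice, 22-24 g, single 10 mg/kg ip bolus of parent drug in cremophor/DMSO/saline (20/5/75, v/v; 2 mg/mL, 5 mL/kg). Blood sampled at 0, 5, 15, 30 min, 1, 1.5, 2, 4, 6, 9, 24, 27 h, three mice per time point. Plasma extracted with acetonitrile, analysed by LC-MS/MS. Parameters calculated from mean plasma concentrations.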

LOX IMVI = test: Growth inhibition of human LOXIMVI cells by SRB assay; format: functional; procedure, shortened: as §1
MKN-28 = test: Growth inhibition of human MKN28 cells by SRB assay; format: functional; procedure, shortened: as §1
SF-295 = test: Growth inhibition of human SF295 cells by SRB assay; format: functional; procedure, shortened: as §4
[11] = Growth inhibition of human DMS144 cells by SRB assay; format: functional; procedure, shortened: as §1
SK-OV-3 [12] = test: Cell cycle arrest in human SKOV3 cells assessed as increase in accumulation of hypodiploid cells at 10 uM after 48 hrs by propidium iodide-based flow cytometry; format: functional; procedure, shortened: as §3
SK-OV-3 [13] = test: Growth inhibition of human SKOV3 cells by SRB assay; format: functional; procedure, shortened: as §4
[14] = Half life in CD1 mouse at 10 mg/kg, ip; format: ADME, organism-based; parameters: dose 10 mg/kg, route intraperitoneal; conditions: in vivo; procedure, shortened: as §5

For `O=c1cc(-c2ccccc2F)[nH]c2cc3c(cc12)OCO3`, the GI50 (OVCAR-3; OVCAR-3) was 7080 nM, the CC50 (OVCAR-3; OVCAR-3, read-out: pLC50 (converted)) was > 100000 nM and the TGI (OVCAR-3; OVCAR-3, read-out: pTGI) was > 100000 nM. The GI50 (NCI-H226; NCI-H226) was 355 nM, the CC50 (NCI-H226; NCI-H226, read-out: pLC50 (converted)) was > 100000 nM and the TGI (NCI-H226; NCI-H226, read-out: pTGI) was > 100000 nM. For the same compound, the inhibition [1] was 55%, the GI50 ([2]; HBC4) was 347 nM and the CC50 ([2]; HBC4, read-out: pLC50 (converted)) was > 100000 nM. For the same compound, the TGI ([2]; HBC4, read-out: pTGI) was > 100000 nM, the GI50 ([3]; MKN-1) was 77.6 nM and the CC50 ([3]; MKN-1, read-out: pLC50 (converted)) was > 100000 nM. For the same compound, the TGI ([3]; MKN-1, read-out: pTGI) was > 100000 nM, the Activity (SK-OV-3 [4]) was “Active” and the GI50 (PC-3; PC-3) was 75.9 nM. The CC50 (PC-3; PC-3, read-out: pLC50 (converted)) was > 100000 nM, the TGI (PC-3; PC-3, read-out: pTGI) was > 100000 nM and the GI50 ([5]; BSY-1) was 324 nM. For the same compound, the CC50 ([5]; BSY-1, read-out: pLC50 (converted)) was > 100000 nM, the TGI ([5]; BSY-1, read-out: pTGI (converted)) was 13200 nM and the GI50 (ACHN) was 389 nM. The CC50 (ACHN; read-out: pLC50 (converted)) was > 100000 nM, the TGI (ACHN; read-out: pTGI) was > 100000 nM and the GI50 (NCI-H460; NCI-H460, read-out: pGI50 (converted)) was > 100000 nM. For the same compound, the CC50 (NCI-H460; NCI-H460, read-out: pLC50 (converted)) was > 100000 nM, the TGI (NCI-H460; NCI-H460, read-out: pTGI) was > 100000 nM and the GI50 (MDA-MB-231; MDA-MB-231) was 155 nM. The CC50 (MDA-MB-231; MDA-MB-231, read-out: pLC50 (converted)) was > 100000 nM, the TGI (MDA-MB-231; MDA-MB-231, read-out: pTGI (converted)) was 52500 nM and the GI50 (MCF7; MCF7) was 158 nM. For the same compound, the CC50 (MCF7; MCF7, read-out: pLC50 (converted)) was > 100000 nM, the TGI (MCF7; MCF7, read-out: pTGI) was > 100000 nM and the Cmax [6] was 155 ng/mL. For the same compound, the GI50 (MKN-74; MKN-74) was 162 nM, the CC50 (MKN-74; MKN-74, read-out: pLC50 (converted)) was > 100000 nM and the TGI (MKN-74; MKN-74, read-out: pTGI (converted)) was 871 nM. For the same compound, the inhibition at 10 µM (MAO-A) was 52%, the Activity (SK-OV-3 [7]) was “Active” and the Activity (SK-OV-3 [8]) was “Active”. For the same compound, the GI50 (SNB-78; SNB-78) was 219 nM, the CC50 (SNB-78; SNB-78, read-out: pLC50 (converted)) was > 100000 nM and the TGI (SNB-78; SNB-78, read-out: pTGI (converted)) was 12000 nM. For the same compound, the GI50 ([9]; RXF 631) was 79.4 nM, the CC50 ([9]; RXF 631, read-out: pLC50 (converted)) was > 100000 nM and the TGI ([9]; RXF 631, read-out: pTGI (converted)) was 501 nM. The GI50 (HCC 2998; HCC 2998) was 129 nM, the CC50 (HCC 2998; HCC 2998, read-out: pLC50 (converted)) was > 100000 nM and the TGI (HCC 2998; HCC 2998, read-out: pTGI (converted)) was 1260 nM. For the same compound, the inhibition (Pepsin A (Sus scrofa)) was 85%, the GI50 (MKN-45; MKN-45) was 57.5 nM and the CC50 (MKN-45; MKN-45, read-out: pLC50 (converted)) was > 100000 nM. The TGI (MKN-45; MKN-45, read-out: pTGI) was > 100000 nM, the Tmax [10] was 0.3 h and the GI50 (LOX IMVI) was 123 nM. For the same compound, the CC50 (LOX IMVI; read-out: pLC50 (converted)) was > 100000 nM, the TGI (LOX IMVI; read-out: pTGI (converted)) was 676 nM and the GI50 (MKN-28; MKN-28) was 112 nM. For the same compound, the CC50 (MKN-28; MKN-28, read-out: pLC50 (converted)) was > 100000 nM, the TGI (MKN-28; MKN-28, read-out: pTGI (converted)) was 17800 nM and the GI50 (SF-295; SF-295) was 115 nM. The CC50 (SF-295; SF-295, read-out: pLC50 (converted)) was > 100000 nM, the TGI (SF-295; SF-295, read-out: pTGI (converted)) was 52500 nM and the GI50 ([11]; DMS144) was 53.7 nM. The CC50 ([11]; DMS144, read-out: pLC50 (converted)) was > 100000 nM, the TGI ([11]; DMS144, read-out: pTGI (converted)) was 676 nM and the Activity (SK-OV-3 [12]) was “Active”. It also gave a GI50 (SK-OV-3 [13]) of 85.1 nM, a CC50 (SK-OV-3 [13]; read-out: pLC50 (the source's name) (converted)) of 63100 nM and a TGI (SK-OV-3 [13]; read-out: pTGI (converted)) of 501 nM. For the same compound, the half-life [14] was 7.3 h.
